# Measured values gathered from unrelated publications.
# Lines come from different studies, so protocols differ.
# Target: Serine/threonine-protein kinase TAO3 (TAOK3, Homo sapiens, UniProt Q9H2K8)
# Residues used in one study (Q9H2K8 1-898): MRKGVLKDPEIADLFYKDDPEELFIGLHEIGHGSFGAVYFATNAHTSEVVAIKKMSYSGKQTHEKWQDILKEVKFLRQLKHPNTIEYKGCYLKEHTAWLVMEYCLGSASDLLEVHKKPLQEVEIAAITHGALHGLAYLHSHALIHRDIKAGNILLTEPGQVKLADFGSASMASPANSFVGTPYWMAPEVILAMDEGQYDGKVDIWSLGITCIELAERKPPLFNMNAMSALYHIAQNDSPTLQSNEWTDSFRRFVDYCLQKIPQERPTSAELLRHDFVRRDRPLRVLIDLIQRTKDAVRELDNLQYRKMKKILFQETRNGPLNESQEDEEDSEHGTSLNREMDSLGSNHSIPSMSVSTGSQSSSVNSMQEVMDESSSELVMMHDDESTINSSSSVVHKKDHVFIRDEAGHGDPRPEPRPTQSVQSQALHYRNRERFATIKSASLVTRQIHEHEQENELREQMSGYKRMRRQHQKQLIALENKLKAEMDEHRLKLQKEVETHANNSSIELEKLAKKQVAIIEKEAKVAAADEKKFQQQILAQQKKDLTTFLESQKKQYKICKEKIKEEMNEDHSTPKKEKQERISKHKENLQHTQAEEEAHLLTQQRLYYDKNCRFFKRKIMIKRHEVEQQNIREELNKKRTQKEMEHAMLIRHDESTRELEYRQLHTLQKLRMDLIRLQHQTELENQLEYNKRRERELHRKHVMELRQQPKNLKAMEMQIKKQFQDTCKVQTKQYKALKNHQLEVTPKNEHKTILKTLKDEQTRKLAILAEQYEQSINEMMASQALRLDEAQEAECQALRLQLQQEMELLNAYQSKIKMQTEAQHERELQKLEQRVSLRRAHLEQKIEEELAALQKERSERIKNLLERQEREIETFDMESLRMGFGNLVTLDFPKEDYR
SMILES,observed,method,tested at,remaining binding [%]
CS(=O)(=O)c1cc(C2(NC(=O)c3cncc4c3cnn4-c3ccc(F)cc3)CC2)ccn1,cell-free assay,competition with immobilised ligand,1 µM,97
Cc1cnn2ncc(-c3ccnc(N(C)C)n3)c2c1,binding,,1 µM,91
Cc1cc(NC(=O)c2cccc(S(F)(F)(F)(F)F)c2)cc(-n2ccn3nc(-c4cccnc4)cc23)c1,cell-free assay,competition with immobilised ligand,1 µM,100
CNC(=O)[C@@H]1CC[C@@H](n2c(-c3ccc4cnccc4c3)nc3ccc(C(=O)NCc4cccc(C(N)=O)c4)cc32)C1,binding,competition with immobilised ligand,1 µM,93
CC1CCCN1c1nccc(-c2cnn3ncccc23)n1 (stereo not shown),binding,,1 µM,48
CCN1CCN(Cc2ccc(C(=O)Nc3ccc(C)c(Oc4ccc5c(c4)CC(=O)N5)c3)cc2C(F)(F)F)CC1,binding,competition with immobilised ligand,1 µM,100
N[C@H]1CCN(c2nccc(-c3cnn4ncccc34)n2)C1,binding,,1 µM,100
O=C(NCCCN1CCOCC1)c1ccc(Nc2nccc(-c3cc4ccccc4s3)n2)cc1,binding,competition with immobilised ligand,1 µM,82
CN(CCCC(F)(F)F)c1nccc(-c2cnn3ncccc23)n1,binding,,1 µM,61
CN1CCN(c2cnc3c(C4CCN(C(=O)c5ccc(OC(F)(F)F)cc5N)CC4)ncnc3c2)CC1,cell-free assay,competition with immobilised ligand,1 µM,100
CN(c1nccc(-c2cnn3ncccc23)n1)C1CC1,binding,,1 µM,54
Nc1cnc(N2CCc3cc(S(=O)(=O)Nc4c(F)cc(Cl)cc4F)cc(N4CCCC4=O)c32)nc1,cell-free assay,competition with immobilised ligand,1 µM,70
C[C@@H]1CCN(c2nccc(-c3cnn4ncccc34)n2)C1,binding,,1 µM,90
CNCc1ccccc1-c1csc([C@@H](C)Nc2nc(C)nc3cc(OC)c(OC)cc23)c1,cell-free assay,competition with immobilised ligand,1 µM,83
CN(C)c1nccc(-c2cnc3ncccn23)n1,binding,,1 µM,68
O=C(NCCCN1CCOCC1)c1ccc(Nc2ncc(Cl)c(-c3ccc(Cl)s3)n2)cc1,binding,competition with immobilised ligand,1 µM,49
C[C@@H](c1ccc(-n2cnc3c(N)ncnc32)cc1)N1CCc2nn(C)c(Cc3ccccc3)c2C1=O,binding,competition with immobilised ligand,0.1 µM,77
C[C@H](c1ccnc(Nc2nc3ccc(-c4cc(N(C)C)ncn4)cc3[nH]2)c1)N1CCN(C(=O)CC(F)(F)F)CC1,cell-free assay,competition with immobilised ligand,0.1 µM,41
FC(F)(F)Oc1cccc(-c2cnc3ccc(-c4ccncc4)nn23)c1,binding,competition with immobilised ligand,5 µM,72
O=C(Nc1c[nH]nc1C(=O)NC1CCNCC1)c1cc(F)cc(F)c1,binding,competition with immobilised ligand,1 µM,70
CC1=C(C#N)[C@@H](c2ccc3[nH]nc(C)c3c2)C(C#N)=C(c2ccc(Cl)cc2)N1,cell-free assay,competition with immobilised ligand,1 µM,100
Cc1cnc(Nc2ccc(C(=O)N3CCC(N4CCCC4)CC3)cc2)nc1-c1cc2ccccc2s1,binding,competition with immobilised ligand,1 µM,77
